Measurements reported in ChEMBL document CHEMBL3351467, “Ligand-free Pd-catalyzed C-N cross-coupling/cyclization strategy: an unprecedented access to 1-thienyl pyrroloquinoxalines for the new approach towards apoptosis” (Eur J Med Chem, 2014).
The source made the active and inactive calls. The rule behind the calls is not given here.

How the values were obtained:
[1] = target: 3',5'-cyclic-AMP phosphodiesterase 4B (Homo sapiens) (UniProt Q07343); test: Inhibition of recombinant His-tagged PDE4B1 (unknown origin) expressed in Sf9 cells at 30 uM pre-incubated for 15 mins before cAMP substrate addition by luminescence assay
Procedure, shortened: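 PDE4B1 purified in house (10 ng) pre-incubated 15 min with compound or DMSO vehicle. cAMP substrate ([…]) added for 1 h, then reaction stopped and detection reagent applied 10 min in the dark. Luminescence (RLU) read. % inhibition = (RLU vehicle − RLU inhibitor)/RLU vehicle × 100.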

[2] = species on record: Danio rerio; test: Induction of apoptosis in Zebrafish embryo up to 3 uM incubated for 24 to 48 hrs by acridine orange based fluorescence microscopy; type: functional, organism-based
Procedure, shortened: (§1)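 Embryos dechorionated by hand at 24 hpf, 6 per well in two sets, in 0.1% DMSO. Compound added from serially diluted working stocks, kept at 28 °C for 24 h and 48 h. Washed three times in E3, stained 30 min with acridine orange ([…]) in E3, rinsed twice, then examined for apoptosis.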

[3] = species on record: Danio rerio; test: Induction of cell death in Zebrafish embryo at 10 to 30 uM incubated for 24 to 48 hrs by acridine orange based fluorescence microscopy; type: functional, organism-based; procedure, shortened: as §1
[4] = species on record: Danio rerio; test: Teratogenicity in Zebrafish embryo at 10 to 30 uM incubated at 28.5 degC until 5 days post fertilization; type: ADME, organism-based; conditions: in vivo, 120 h
Procedure, shortened: (§2)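 Embryos at 1 dpf dechorionated with 0.5 mg/ml pronase E and washed in E3. Exposed 6 per well to compound serially diluted in E3 with a final 0.1% DMSO, at 28.5 °C until 5 dpf. Embryos then washed, anaesthetised with 0.008% tricaine and scored blind for body shape, somites, notochord, tail, intestine, fins, brain, jaws, heart, liver and swim bladder. Phenobarbital (3 mM) served as positive control.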

[5] = Teratogenicity in Zebrafish embryo assessed as live embryo level at 3 uM incubated at 28.5 degC until 5 days post fertilization; type: ADME, organism-based, Danio rerio; conditions: zebrafish embryos, read-out: Activity
Procedure, shortened: (§3)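 Zebrafish embryos collected at 1 dpf, staged, dechorionated with 0.5 mg/ml pronase E and washed in E3 medium. Compound serially diluted in E3 with 0.1% DMSO final. Six embryos per well, exposed at 28.5 °C until 5 dpf, then washed, anaesthetised with 0.008% tricaine and scored for morphology (body shape, somites, notochord, tail, intestine, fins, brain, jaws, heart, liver, swim bladder). Blinded; phenobarbital 3 mM positive control.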

[6] = species on record: Danio rerio; test: Teratogenicity in Zebrafish embryo assessed as induction of morphological deformities at 3 uM incubated at 28.5 degC until 5 days post fertilization; type: organism-based; conditions: in vivo, 120 h; procedure, shortened: as §2
[7] = species on record: Danio rerio; test: Teratogenicity in Zebrafish embryo assessed as live embryo level at 1 uM incubated at 28.5 degC until 5 days post fertilization; type: ADME, organism-based; conditions: in vivo, 120 h; procedure, shortened: as §2
[8] = species on record: Danio rerio; test: Teratogenicity in Zebrafish embryo assessed as induction of morphological deformities at swim bladder at 1 uM incubated at 28.5 degC until 5 days post fertilization; type: toxicity, organism-based; conditions: in vivo, 120 h; procedure, shortened: as §2
[9] = species on record: Danio rerio; test: Teratogenicity in Zebrafish embryo assessed as induction of morphological deformities at lower jaw at 1 uM incubated at 28.5 degC until 5 days post fertilization; type: organism-based; conditions: in vivo, 120 h; procedure, shortened: as §2
[10] = species on record: Danio rerio; test: Hepatotoxicity in Zebrafish embryo at 1 uM incubated at 28 degC until 7 days post fertilization; type: organism-based; conditions: in vivo, 168 h
Procedure, shortened: (§4)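 Larvae at 4 dpf exposed in 24-well plates, 6 per well in 0.1% DMSO, to final 1, 3, 10 and 30 concentrations, incubated at 28 °C until 7 dpf. Washed in E3 and anaesthetised with tricaine. Images scored for liver size, liver degeneration and yolk sac retention as percentages. Amiodarone served as positive control.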

[11] = species on record: Danio rerio; test: Hepatotoxicity in Zebrafish embryo at 3 uM incubated at 28 degC until 7 days post fertilization; type: organism-based; conditions: in vivo, 168 h; procedure, shortened: as §4
[12] = species on record: Danio rerio; test: Hepatotoxicity in Zebrafish embryo assessed as induction of embryo mortality at 10 to 30 uM incubated at 28 degC until 7 days post fertilization; type: organism-based; conditions: in vivo, 168 h
Procedure, shortened: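 Zebrafish embryos at 4 dpf, six per well in 0.1% DMSO, exposed to final compound concentrations of 1, 3, 10 and 30 at 28 °C until 7 dpf. Embryos then washed in E3 medium, anaesthetised with tricaine and imaged; liver size, liver degeneration and yolk sac retention quantified as percentages. Amiodarone served as positive control; evaluation blinded.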

[13] = species on record: Danio rerio; test: Toxicity in Zebrafish embryo at 1 to 30 uM; type: organism-based; conditions: in vivo; procedure, shortened: as §2
[14] = species on record: Danio rerio; test: Toxicity in Zebrafish embryo assessed as induction of changes in body shape at 1 uM; type: organism-based; conditions: in vivo; procedure, shortened: as §2
[15] = species on record: Danio rerio; test: Toxicity in Zebrafish embryo assessed as induction of changes in somites at 1 uM; type: organism-based; conditions: in vivo; procedure, shortened: as §2
[16] = species on record: Danio rerio; test: Toxicity in Zebrafish embryo assessed as induction of changes in notochords at 1 uM; type: organism-based, Notochord; conditions: in vivo; procedure, shortened: as §2
[17] = species on record: Danio rerio; test: Toxicity in Zebrafish embryo assessed as induction of changes in tail region at 1 uM; type: organism-based; conditions: in vivo; procedure, shortened: as §2
[18] = species on record: Danio rerio; test: Toxicity in Zebrafish embryo assessed as induction of changes in fins region at 1 uM; type: organism-based; conditions: in vivo; procedure, shortened: as §2
[19] = species on record: Danio rerio; test: Toxicity in Zebrafish embryo assessed as induction of changes in brain region at 1 uM; type: organism-based; conditions: in vivo; procedure, shortened: as §2
[20] = species on record: Danio rerio; test: Toxicity in Zebrafish embryo assessed as induction of changes in upper jaw region at 1 uM; type: organism-based; conditions: in vivo; procedure, shortened: as §2
[21] = species on record: Danio rerio; test: Toxicity in Zebrafish embryo assessed as induction of changes in heart region at 1 uM; type: organism-based; conditions: in vivo; procedure, shortened: as §2
[22] = species on record: Danio rerio; test: Toxicity in Zebrafish embryo assessed as induction of changes in intestine region at 1 uM; type: organism-based; conditions: in vivo; procedure, shortened: as §2
[23] = species on record: Danio rerio; test: Toxicity in Zebrafish embryo assessed as induction of changes in lower jaw region at 1 uM; type: organism-based; conditions: in vivo; procedure, shortened: as §2
[24] = species on record: Danio rerio; test: Toxicity in Zebrafish embryo assessed as induction of changes in liver region at 1 uM; type: organism-based; conditions: in vivo; procedure, shortened: as §2
[25] = species on record: Danio rerio; test: Toxicity in Zebrafish embryo assessed as induction of changes in swim bladder region at 1 uM; type: organism-based; conditions: in vivo; procedure, shortened: as §2
[26] = species on record: Danio rerio; test: Induction of apoptosis in Zebrafish embryo incubated for 24 to 48 hrs by acridine orange based fluorescence microscopy; type: functional, organism-based; procedure, shortened: as §1
[27] = species on record: Danio rerio; test: Teratogenicity in Zebrafish embryo incubated at 28.5 degC until 5 days post fertilization; type: ADME, organism-based; conditions: in vivo, 120 h; procedure, shortened: as §2
[28] = Therapeutic index, ratio of NOAEL in Zebrafish embryos to apoptotic EC50 in Zebrafish embryos; type: organism-based, Danio rerio; conditions: read-out: TI
[29] = species on record: Danio rerio; test: Toxicity in Zebrafish embryo assessed as induction of changes in body shape at 3000 uM; type: organism-based; conditions: in vivo
Procedure, shortened: (§5)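 Embryos at 1 dpf were dechorionated with 0.5 mg/ml pronase E and washed in E3. They were exposed in groups of 6 to compound serially diluted in E3 (final 0.1% DMSO) at 28.5 °C until 5 dpf. Embryos were then washed, anesthetized with 0.008% tricaine, and scored blinded for morphology of body shape, somites, notochord, tail, intestine, fins, brain, jaws, heart, liver and swim bladder.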

[30] = species on record: Danio rerio; test: Toxicity in Zebrafish embryo assessed as induction of changes in somites at 3000 uM; type: organism-based; conditions: in vivo; procedure, shortened: as §5
[31] = species on record: Danio rerio; test: Toxicity in Zebrafish embryo assessed as induction of changes in notochords at 3000 uM; type: organism-based, Notochord; conditions: in vivo; procedure, shortened: as §5
[32] = species on record: Danio rerio; test: Toxicity in Zebrafish embryo assessed as induction of changes in tail region at 3000 uM; type: organism-based; conditions: in vivo; procedure, shortened: as §5
[33] = species on record: Danio rerio; test: Toxicity in Zebrafish embryo assessed as induction of changes in fins region at 3000 uM; type: organism-based; conditions: in vivo; procedure, shortened: as §5
[34] = species on record: Danio rerio; test: Toxicity in Zebrafish embryo assessed as induction of changes in brain region at 3000 uM; type: organism-based; conditions: in vivo; procedure, shortened: as §3
[35] = species on record: Danio rerio; test: Toxicity in Zebrafish embryo assessed as induction of changes in upper jaw region at 3000 uM; type: organism-based; conditions: in vivo; procedure, shortened: as §5
[36] = species on record: Danio rerio; test: Toxicity in Zebrafish embryo assessed as induction of changes in heart region at 3000 uM; type: organism-based; conditions: in vivo; procedure, shortened: as §5
[37] = species on record: Danio rerio; test: Toxicity in Zebrafish embryo assessed as induction of changes in intestine region at 3000 uM; type: organism-based; conditions: in vivo; procedure, shortened: as §5
[38] = species on record: Danio rerio; test: Toxicity in Zebrafish embryo assessed as induction of changes in lower jaw region at 3000 uM; type: organism-based; conditions: in vivo; procedure, shortened: as §5
[39] = species on record: Danio rerio; test: Toxicity in Zebrafish embryo assessed as induction of changes in liver region at 3000 uM; type: organism-based; conditions: in vivo; procedure, shortened: as §5
[40] = species on record: Danio rerio; test: Toxicity in Zebrafish embryo assessed as induction of changes in swim bladder region at 3000 uM; type: organism-based; conditions: in vivo; procedure, shortened: as §5

3',5'-cyclic-AMP phosphodiesterase 4B (Homo sapiens), sequence (Q07343 whole entry): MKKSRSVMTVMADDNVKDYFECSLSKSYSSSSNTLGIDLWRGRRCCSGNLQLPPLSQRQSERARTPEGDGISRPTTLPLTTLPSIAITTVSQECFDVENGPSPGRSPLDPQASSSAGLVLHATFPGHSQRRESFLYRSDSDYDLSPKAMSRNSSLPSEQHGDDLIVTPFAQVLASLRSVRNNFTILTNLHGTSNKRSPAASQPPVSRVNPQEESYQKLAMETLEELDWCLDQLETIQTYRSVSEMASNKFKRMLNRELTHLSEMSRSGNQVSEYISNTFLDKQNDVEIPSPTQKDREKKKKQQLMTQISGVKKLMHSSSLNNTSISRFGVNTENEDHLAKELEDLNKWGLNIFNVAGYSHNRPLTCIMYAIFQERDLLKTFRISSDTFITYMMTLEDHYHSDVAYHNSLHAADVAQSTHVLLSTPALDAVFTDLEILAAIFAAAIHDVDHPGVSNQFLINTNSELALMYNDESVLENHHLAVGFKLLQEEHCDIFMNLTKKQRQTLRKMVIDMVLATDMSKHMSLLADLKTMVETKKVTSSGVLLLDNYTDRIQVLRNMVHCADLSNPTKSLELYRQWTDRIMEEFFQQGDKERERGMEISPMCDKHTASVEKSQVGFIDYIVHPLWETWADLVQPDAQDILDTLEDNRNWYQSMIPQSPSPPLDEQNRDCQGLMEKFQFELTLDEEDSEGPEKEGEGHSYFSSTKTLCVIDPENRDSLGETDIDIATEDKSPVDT

## CCOC(=O)c1c(-n2c(-c3ccccc3)cc3nccnc32)sc2c1CCC2
[1]
  inhibition: 62%
[2]
  Activity: Active
[3]
  Activity: Active
[4]
  Activity: Toxic
[5]
  survival at 120 h, 3 µM: 50%
[6]
  Activity: Toxic
[7]
  Activity: Non-toxic
[8]
  Activity: Toxic
[9]
  Activity: Toxic
[10]
  Activity: Non-toxic
[11]
  Activity: Toxic
[12]
  Activity: Toxic
[13]
  LD: 10 µM
  MTC: 1 µM
  NOAEL: < 1 µM
[14]
  Activity: Non-toxic
[15]
  Activity: Toxic
[16]
  Activity: Non-toxic
[17]
  Activity: Non-toxic
[18]
  Activity: Non-toxic
[19]
  Activity: Non-toxic
[20]
  Activity: Non-toxic
[21]
  Activity: Non-toxic
[22]
  Activity: Non-toxic
[23]
  Activity: Toxic
[24]
  Activity: Toxic
[25]
  Activity: Toxic
[26]
  EC50: 1730 nM
[27]
  NOAEL: 1 µM
[28]
  selectivity ratio: 0.577

## CCC1(c2ccccc2)C(=O)NC(=O)NC1=O [PHENOBARBITAL]
[29]
  Activity: Toxic
[30]
  Activity: Toxic
[31]
  Activity: Toxic
[32]
  Activity: Toxic
[33]
  Activity: Toxic
[34]
  Activity: Toxic
[35]
  Activity: Toxic
[36]
  Activity: Toxic
[37]
  Activity: Toxic
[38]
  Activity: Toxic
[39]
  Activity: Toxic
[40]
  Activity: Toxic
